Results reported in publication PMC3149718 (Molecular and cellular biochemistry, 2011).

Assays:
[1] = target: T1, Cy3-labeled CPTI WT 89-residue peptide (Rattus norvegicus, UniProt P32198); experiment: FRET between Cy3-labeled CPTI peptide and Cy5-labeled LCFA-CoA binding proteins; settings: Cy5-labeled acceptor protein; for Sensitized Emission R (intermolecular distance): donor Cy3-CPTI WT
T1 sequence (P32198 381-469): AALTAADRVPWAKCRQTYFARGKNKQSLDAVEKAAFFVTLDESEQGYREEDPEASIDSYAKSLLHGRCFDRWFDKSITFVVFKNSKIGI

[2] = target: T2, Cy3-labeled W391A 89-residue CPTI peptide (Rattus norvegicus, UniProt P32198, W391A); experiment: as above; settings: donor Cy3-W391A, Cy5-labeled acceptor protein
T2 sequence (P32198 381-469 W391A): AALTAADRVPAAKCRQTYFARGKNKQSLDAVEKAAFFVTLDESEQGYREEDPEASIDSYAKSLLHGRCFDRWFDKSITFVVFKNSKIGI

[3] = target: T3, W391A mutant CPTI in mitochondria from yeast (Rattus norvegicus, UniProt P32198, W391A); experiment: CPTI activity assay; type: biochemical
T3 sequence (P32198 1-773 W391A): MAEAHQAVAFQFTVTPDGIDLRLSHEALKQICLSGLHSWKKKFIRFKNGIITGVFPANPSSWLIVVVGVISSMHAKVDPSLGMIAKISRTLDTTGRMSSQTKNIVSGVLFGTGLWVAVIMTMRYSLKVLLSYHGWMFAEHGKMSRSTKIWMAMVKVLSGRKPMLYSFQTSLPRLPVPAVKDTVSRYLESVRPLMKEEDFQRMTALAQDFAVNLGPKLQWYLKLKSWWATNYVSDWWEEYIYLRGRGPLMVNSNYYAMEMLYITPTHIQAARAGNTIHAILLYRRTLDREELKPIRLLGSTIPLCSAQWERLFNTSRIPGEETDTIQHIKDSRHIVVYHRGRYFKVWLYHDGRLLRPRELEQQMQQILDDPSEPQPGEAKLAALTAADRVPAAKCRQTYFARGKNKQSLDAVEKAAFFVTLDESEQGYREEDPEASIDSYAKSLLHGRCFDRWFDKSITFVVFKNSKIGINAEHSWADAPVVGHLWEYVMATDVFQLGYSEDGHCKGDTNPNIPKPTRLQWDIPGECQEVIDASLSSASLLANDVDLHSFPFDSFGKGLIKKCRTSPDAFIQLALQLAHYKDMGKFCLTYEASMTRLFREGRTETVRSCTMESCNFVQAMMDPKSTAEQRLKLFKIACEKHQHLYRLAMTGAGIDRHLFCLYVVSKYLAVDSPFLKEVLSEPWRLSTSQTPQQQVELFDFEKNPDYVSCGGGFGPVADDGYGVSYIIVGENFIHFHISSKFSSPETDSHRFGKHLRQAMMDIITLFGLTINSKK
Outline: (§1)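 Mitochondria isolated from yeast strains expressing wild-type or mutant CPTI were assayed by forward exchange with L-[methyl-3H]carnitine at a fixed 1.0 mM carnitine, using 150 µg mitochondrial protein. […] Incubation was 5 min at 30°C and was stopped with 6% perchloric acid. Values are mean ± SE.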

[4] = target: T4, wild-type CPTI in mitochondria from yeast (Rattus norvegicus, UniProt P32198); experiment: CPTI activity assay; type: biochemical
T4 sequence (P32198 1-773): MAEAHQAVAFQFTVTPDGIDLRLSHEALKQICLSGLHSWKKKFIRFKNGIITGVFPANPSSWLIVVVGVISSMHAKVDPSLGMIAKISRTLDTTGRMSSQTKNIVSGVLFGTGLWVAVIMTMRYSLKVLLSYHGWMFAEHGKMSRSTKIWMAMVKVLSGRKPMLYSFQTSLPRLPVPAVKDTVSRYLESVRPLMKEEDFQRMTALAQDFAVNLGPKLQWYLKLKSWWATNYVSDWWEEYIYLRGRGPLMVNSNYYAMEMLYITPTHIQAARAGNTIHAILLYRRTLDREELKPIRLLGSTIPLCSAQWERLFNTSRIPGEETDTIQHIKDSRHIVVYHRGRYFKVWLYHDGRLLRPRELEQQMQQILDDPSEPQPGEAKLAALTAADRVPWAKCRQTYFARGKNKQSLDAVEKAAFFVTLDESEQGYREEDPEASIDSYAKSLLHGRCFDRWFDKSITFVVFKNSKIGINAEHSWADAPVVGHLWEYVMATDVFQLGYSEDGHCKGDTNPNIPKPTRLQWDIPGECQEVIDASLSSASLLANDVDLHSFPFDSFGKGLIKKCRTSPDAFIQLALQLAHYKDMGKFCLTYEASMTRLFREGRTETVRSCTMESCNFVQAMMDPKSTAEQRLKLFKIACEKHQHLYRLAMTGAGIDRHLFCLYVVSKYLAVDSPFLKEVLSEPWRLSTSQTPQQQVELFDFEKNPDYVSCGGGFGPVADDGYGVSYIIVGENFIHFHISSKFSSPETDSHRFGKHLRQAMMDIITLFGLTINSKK
Outline: as §1

[5] = target: T5, Cy3-labeled W452A 89-residue CPTI peptide (Rattus norvegicus, UniProt P32198, W452A); experiment: FRET between Cy3-labeled CPTI peptide and Cy5-labeled LCFA-CoA binding proteins; settings: donor Cy3-W452A, Cy5-labeled acceptor protein
T5 sequence (P32198 381-469 W452A): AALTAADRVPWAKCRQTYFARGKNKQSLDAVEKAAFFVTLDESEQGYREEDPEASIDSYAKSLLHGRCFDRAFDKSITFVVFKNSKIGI

[6] = target: T6, W452A mutant CPTI in mitochondria from yeast (Rattus norvegicus, UniProt P32198, W452A); experiment: CPTI activity assay; type: biochemical
T6 sequence (P32198 1-773 W452A): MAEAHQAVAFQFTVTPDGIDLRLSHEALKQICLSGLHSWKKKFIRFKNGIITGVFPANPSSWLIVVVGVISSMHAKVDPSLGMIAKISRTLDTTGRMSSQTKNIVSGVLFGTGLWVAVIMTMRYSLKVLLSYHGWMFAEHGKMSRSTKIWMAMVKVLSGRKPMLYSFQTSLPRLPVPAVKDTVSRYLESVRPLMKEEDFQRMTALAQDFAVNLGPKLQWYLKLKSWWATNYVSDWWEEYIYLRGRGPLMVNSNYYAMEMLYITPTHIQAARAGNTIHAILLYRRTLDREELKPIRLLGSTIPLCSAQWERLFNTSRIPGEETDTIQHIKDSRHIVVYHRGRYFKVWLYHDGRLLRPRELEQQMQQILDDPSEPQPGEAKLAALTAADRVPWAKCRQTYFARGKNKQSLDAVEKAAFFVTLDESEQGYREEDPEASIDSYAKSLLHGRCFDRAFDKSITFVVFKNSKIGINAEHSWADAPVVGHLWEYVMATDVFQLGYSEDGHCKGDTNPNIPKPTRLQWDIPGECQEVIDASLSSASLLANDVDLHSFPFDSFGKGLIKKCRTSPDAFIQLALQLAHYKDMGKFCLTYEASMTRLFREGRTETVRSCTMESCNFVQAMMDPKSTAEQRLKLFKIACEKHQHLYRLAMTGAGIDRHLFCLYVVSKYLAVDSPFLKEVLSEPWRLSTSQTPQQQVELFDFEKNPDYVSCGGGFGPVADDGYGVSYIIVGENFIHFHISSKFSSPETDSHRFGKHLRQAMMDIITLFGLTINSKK
Outline: as §1

[7] = donor protein 15uM, palmitoyl-CoA to protein molar ratio 7.41
[8] = donor protein 30uM, palmitoyl-CoA to protein molar ratio 3.70
[9] = donor protein 60uM, palmitoyl-CoA to protein molar ratio 1.85

Molecule: CytoC: Cytochrome C purchased from Sigma Aldrich, used as control protein [reference compound]
- Sensitized Emission Kd ([1]; donor Cy3-CPTI WT 30 nM, PBS 24°C): no FRET or binding was observed

B1: ACBP: Mouse recombinant acyl CoA binding protein (protein)
chain: MSQAEFDKAAEEVKRLKTQPTDEEMLFIYSHFKQATVGDVNTDRPGLLDLKGKAKWDSWNKLKGTSKESAMKTYVEKVDELKKKYGI
modifications: Cy5 dye, approximately 1 dye per protein molecule (in the FRET assay only; unlabelled in circular dichroism)
- Sensitized Emission R (intermolecular distance) [2]: 65 ± 1 Å
- CPTI activity, W391A [3, 7]: 3.3 ± 0.1 nmol/min/mg
- CPTI activity, W391A [3, 8]: 4.5 ± 0.9 nmol/min/mg
- CPTI activity, W391A [3, 9]: 5.7 ± 0.1 nmol/min/mg
- CPTI activity, WT [4, 7]: 31.8 ± 2.1 nmol/min/mg
- CPTI activity, WT [4, 8]: 27.6 ± 2.4 nmol/min/mg
- CPTI activity, WT [4, 9]: 13.2 ± 0.1 nmol/min/mg
- Sensitized Emission R (intermolecular distance) [5]: 65.8 ± 0.2 Å
- Sensitized Emission R (intermolecular distance) [1]: 56 ± 1 Å
- CPTI activity, W452A [6, 7]: 0.7 ± 0.2 nmol/min/mg
- CPTI activity, W452A [6, 8]: 0.8 ± 0.2 nmol/min/mg
- CPTI activity, W452A [6, 9]: 1.3 ± 0.1 nmol/min/mg

B2: L-FABP: Mouse recombinant liver fatty acid binding protein, delipidated (protein)
chain: MNFSGKYQLQSQENFEPFMKAIGLPEDLIQKGKDIKGVSEIVHEGKKIKLTITYGPKVVRNEFTLGEECELETMTGEKVKAVVKLEGDNKMVTTFKGIKSVTELNGDTITNTMTLGDIVYKRVSKRI
modifications: Cy5 dye, approximately 1 dye per protein molecule (in the FRET assay only; unlabelled in circular dichroism)
- Sensitized Emission R (intermolecular distance) [2]: 50 ± 2 Å
- CPTI activity, W391A [3, 7]: 4.2 ± 0.1 nmol/min/mg
- CPTI activity, W391A [3, 8]: 5.9 ± 0.1 nmol/min/mg
- CPTI activity, W391A [3, 9]: 7.4 ± 0.1 nmol/min/mg
- CPTI activity, WT [4, 7]: 39.3 ± 2.5 nmol/min/mg
- CPTI activity, WT [4, 8]: 37.6 ± 0.1 nmol/min/mg
- CPTI activity, WT [4, 9]: 34.0 ± 0.1 nmol/min/mg
- Sensitized Emission R (intermolecular distance) [5]: 82 ± 1 Å
- Sensitized Emission R (intermolecular distance) [1]: 56 ± 3 Å
- CPTI activity, W452A [6, 7]: 0.9 ± 0.2 nmol/min/mg
- CPTI activity, W452A [6, 8]: 1.1 ± 0.1 nmol/min/mg
- CPTI activity, W452A [6, 9]: 1.6 ± 0.1 nmol/min/mg

B3: SCP-2: Human recombinant sterol carrier protein-2 (protein, UniProt P22307 1-547, looked up)
Sterol carrier protein 2: MSSSPWEPATLRRVFVVGVGMTKFVKPGAENSRDYPDLAEEAGKKALADAQIPYSAVDQACVGYVFGDSTCGQRAIYHSLGMTGIPIINVNNNCATGSTALFMARQLIQGGVAECVLALGFEKMSKGSLGIKFSDRTIPTDKHVDLLINKYGLSAHPVAPQMFGYAGKEHMEKYGTKIEHFAKIGWKNHKHSVNNPYSQFQDEYSLDEVMASKEVFDFLTILQCCPTSDGAAAAILASEAFVQKYGLQSKAVEILAQEMMTDLPSSFEEKSIIKMVGFDMSKEAARKCYEKSGLTPNDIDVIELHDCFSTNELLTYEALGLCPEGQGATLVDRGDNTYGGKWVINPSGGLISKGHPLGATGLAQCAELCWQLRGEAGKRQVPGAKVALQHNLGIGGAVVVTLYKMGFPEAASSFRTHQIEAVPTSSASDGFKANLVFKEIEKKLEEEGEQFVKKIGGIFAFKVKDGPGGKEATWVVDVKNGKGSVLPNSDKKADCTITMADSDFLALMTGKMNPQSAFFQGKLKITGNMGLAMKLQNLQLQPGNAKL
modifications: Cy5 label
- CPTI activity, W391A [3, 7]: 4.7 ± 0.1 nmol/min/mg
- CPTI activity, W391A [3, 8]: 5.7 ± 0.2 nmol/min/mg
- CPTI activity, W391A [3, 9]: 4.5 ± 0.1 nmol/min/mg
- CPTI activity, WT [4, 7]: 31.7 ± 1.1 nmol/min/mg
- CPTI activity, WT [4, 8]: 26.1 ± 1.1 nmol/min/mg
- CPTI activity, WT [4, 9]: 16.5 ± 0.1 nmol/min/mg
- CPTI activity, W452A [6, 7]: 0.8 ± 0.2 nmol/min/mg
- CPTI activity, W452A [6, 8]: 1.2 ± 0.2 nmol/min/mg
- CPTI activity, W452A [6, 9]: 0.9 ± 0.2 nmol/min/mg
